According to ChEMBL document CHEMBL3525966, “Compartmental and enzyme kinetic modeling to elucidate the biotransformation pathway of a centrally acting antitrypanosomal prodrug” (Drug Metab Dispos, 2013):

What was measured:
Liver microsome [1] = test: Drug metabolism in human liver microsomes assessed as (Z)-N'-hydroxy-6-(5-(5-((Z)-N'-methoxycarbamimidoyl)pyridin-2-yl)furan-2-yl nicotinimidamide formation measured by HPLC-MS/MS analysis; type: ADME
Procedure, shortened: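 M1 formation kinetics: HLM or RLM (0.5 mg/mL) in phosphate pH 7.4 with MgCl2, DB868 0.1–100 µM, started with 2 mM NADPH. Run 5 min (HLM) or 10 min (RLM) under initial-rate conditions (<20% consumption) in triplicate. Quantified by HPLC/MS/MS with d6-DB868 internal standard. Fitted to a one-enzyme (HLM) or two-enzyme (RLM) Michaelis–Menten model; Clint = Vmax/Km.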

Liver microsome [2] = test: Prodrug conversion in rat liver microsomes assessed as elution time at 10 uM after 180 mins incubation by HPLC-UV chromatography; type: ADME; conditions: 3 h
Procedure, shortened: (§1)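 HLM or RLM (0.5 mg/mL) were incubated in triplicate in 100 mM phosphate pH 7.4 with 10 mM MgCl2 and an NADPH-regenerating system (1 mM NADP+, glucose 6-phosphate, G6PDH). DB868 was 10 µM. Sampled up to 180 min. Prodrug and metabolites were measured by HPLC-UV at 359 nm and expressed relative to initial prodrug; DB829 LLOQ 50 nM.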

[3] = Drug metabolism in sandwich-cultured human hepatocytes assessed as (Z)-6-(5-(5-carbamimidoylpyridin-2-yl)furan-2-yl)-N' methoxynicotinimidamide at 10 uM after 4 hrs of incubation by HPLC-MS/MS analysis; type: ADME, cell-based, Hepatocyte
Procedure, shortened: (§2)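 Sandwich-cultured hepatocytes were used on day 5 (human) or day 4 (rat) and rinsed with warm phenol-red-free DMEM. They were then exposed to 10 µM DB868 (0.1–0.2% DMSO) at 37°C. Medium and methanol/water cell lysates were collected at 0.5, 2, 4 and 24 h. Analytes were quantified by HPLC/MS/MS with deuterated internal standards; protein by Bradford. Replicates: 6 (human) or 4 (rat).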

[4] = Drug metabolism in sandwich-cultured rat hepatocytes assessed as (Z)-6-(5-(5-carbamimidoylpyridin-2-yl)furan-2-yl)-N'methoxynicotinimidamide at 10 uM after 4 hrs of incubation by HPLC-MS/MS analysis; type: ADME, cell-based, Hepatocyte; procedure, shortened: as §2
[5] = Drug metabolism in sandwich-cultured human hepatocytes assessed as DB829 at 10 uM after 24 hrs of incubation by HPLC-MS/MS analysis; type: ADME, cell-based, Hepatocyte; procedure, shortened: as §2
[6] = Biotransformation in sandwich-cultured rat hepatocytes assessed as depletion of compound at 10 uM after 4 hrs of incubation by HPLC-MS/MS analysis; type: ADME, cell-based, Hepatocyte; conditions: read-out: Drug metabolism; procedure, shortened: as §2
[7] = Drug metabolism in sandwich-cultured human hepatocytes assessed as (Z)-N'-hydroxy-6-(5-(5-((Z)-N'-methoxycarbamimidoyl)pyridin-2-yl)furan-2-yl)nicotinimidamide at 10 uM after 4 hrs of incubation by HPLC-MS/MS analysis; type: ADME, cell-based, Hepatocyte; procedure, shortened: as §2
[8] = system: Trypanosoma brucei rhodesiense; test: Antitrypanosomal activity against Trypanosoma brucei rhodesiense STIB900 infected po dosed mouse model; type: functional
Liver microsome [9] = test: Prodrug conversion in rat liver microsomes assessed as depletion of compound at 10 uM after 180 mins incubation by HPLC-UV chromatography; type: ADME; conditions: 3 h; procedure, shortened: as §1
Cytochrome P450 1A2 = biological target: T1, Cytochrome P450 1A2 (Homo sapiens, UniProt P05177); test: Prodrug conversion assessed as human recombinant CYP1A2-mediated (Z)-N'-hydroxy-6-(5-(5-((Z)-N'-methoxycarbamimidoyl)pyridin-2-yl)furan-2-yl) nicotinimidamide formation at 5 uM […] by HPLC-UV chromatogram; type: ADME; conditions: recombinant enzyme, 3 h
T1 sequence (P05177 whole entry): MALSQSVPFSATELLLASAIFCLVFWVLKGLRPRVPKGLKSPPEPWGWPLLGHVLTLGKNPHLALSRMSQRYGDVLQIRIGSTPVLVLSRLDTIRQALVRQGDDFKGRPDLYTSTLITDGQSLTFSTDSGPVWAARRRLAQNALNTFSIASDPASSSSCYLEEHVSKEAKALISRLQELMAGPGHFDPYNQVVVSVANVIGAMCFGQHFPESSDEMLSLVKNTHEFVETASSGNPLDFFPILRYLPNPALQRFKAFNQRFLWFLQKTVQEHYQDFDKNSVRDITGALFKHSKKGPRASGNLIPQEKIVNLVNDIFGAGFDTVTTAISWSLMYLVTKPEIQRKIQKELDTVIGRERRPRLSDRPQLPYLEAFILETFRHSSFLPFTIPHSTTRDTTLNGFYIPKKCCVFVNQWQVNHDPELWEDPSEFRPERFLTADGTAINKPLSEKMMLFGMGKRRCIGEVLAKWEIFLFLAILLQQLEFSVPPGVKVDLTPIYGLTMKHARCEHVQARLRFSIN

Cytochrome P450 4F2 = biological target: T2, Cytochrome P450 4F2 (Homo sapiens, UniProt P78329); test: Prodrug conversion assessed as human recombinant CYP4F2-mediated (Z)-N'-hydroxy-6-(5-(5-((Z)-N'-methoxycarbamimidoyl)pyridin-2-yl)furan-2-yl) nicotinimidamide formation at 5 uM after 180 mins incubation by HPLC-UV chromatogram; type: ADME; conditions: recombinant enzyme, 15 min, in the assay text read “15 mins” for “180 mins”
T2 sequence (P78329 whole entry): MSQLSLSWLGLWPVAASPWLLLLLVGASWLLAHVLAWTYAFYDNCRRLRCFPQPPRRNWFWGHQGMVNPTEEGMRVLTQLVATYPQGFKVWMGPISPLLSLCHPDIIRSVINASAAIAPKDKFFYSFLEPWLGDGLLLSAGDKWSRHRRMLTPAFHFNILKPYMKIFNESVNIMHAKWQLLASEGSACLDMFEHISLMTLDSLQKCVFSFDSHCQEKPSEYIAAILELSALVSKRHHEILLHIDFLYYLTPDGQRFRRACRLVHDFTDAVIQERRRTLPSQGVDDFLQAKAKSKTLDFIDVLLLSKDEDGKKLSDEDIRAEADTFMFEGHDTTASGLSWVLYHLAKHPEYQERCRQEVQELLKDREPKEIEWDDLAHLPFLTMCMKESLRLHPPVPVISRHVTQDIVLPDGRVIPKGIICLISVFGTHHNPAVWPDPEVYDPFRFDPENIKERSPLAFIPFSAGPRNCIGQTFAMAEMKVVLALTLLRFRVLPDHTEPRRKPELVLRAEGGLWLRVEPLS
Procedure, shortened: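 Insect-cell-expressed human or rat P450 (with NADPH-P450 reductase, some also with cytochrome b5) at 0.1 pmol/µL in 100 mM potassium phosphate pH 7.4 with 10 mM MgCl2. DB868 (for M1) or M1 (for M2) was added at 5 µM (0.5% DMSO) and started with 2 mM NADPH. Stopped after 15 min with ice-cold acetonitrile, then HPLC-UV. Duplicate incubations.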

Km (Liver microsome [1]): 11 µM
Retention_time (Liver microsome [2]): 18.5 min
Drug metabolism [3]: metabolite_detected
Drug metabolism [4]: metabolite_detected
Drug metabolism [5]: metabolite_detected
metabolised at 4 h, 10 µM [6]: 50%
Drug metabolism [7]: metabolite_detected
Drug metabolism (Liver microsome [9]): 43%
Drug metabolism (Cytochrome P450 1A2): metabolite_detected
Drug metabolism (Cytochrome P450 4F2): metabolite_detected
Structure (SMILES): CO/N=C(\N)c1ccc(-c2ccc(-c3ccc(/C(N)=N/OC)cn3)o2)nc1.Cl
Activity [8]: 100%
